# Measured values: ChEMBL document CHEMBL3734687, “Mechanism of action of antiepileptic ceramide from Red Sea soft coral Sarcophyton auritum” (2015)
# The source made the active and inactive calls. The calls are words filed in the database; no cut-off is given here.
# What was measured:
# Mus musculus [1] = experiment: Anxiolytic activity in mouse assessed as increase in time spent in the open arm at 1 mg/kg measured for 3 mins by elevated plus maze test relative to vehicle treated control; type: functional, organism-based
# In short: (§1)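 Elevated plus maze in mice, 3 min screen. Read-out is percent of time spent in the open arms versus vehicle-treated mice. Diazepam reference at 1 mg/kg. Pretreatment with bicuculline (0.1 mg/kg, i.p.) or ondansetron (1 mg/kg, i.p.) preceded the test agent. n = 6/group. One-way ANOVA followed by Bonferroni, P<0.05.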
# Mus musculus [2] = experiment: Anxiolytic activity in mouse assessed as increase in time spent in the light area at 1 mg/kg, ip measured for 3 mins by dark-light transition test; type: functional, organism-based
# In short: (§2)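 Dark-light transition box in mice, 3 min session. Cumulative time spent in the light area was recorded. Diazepam reference at 1 mg/kg i.p. Antagonist arms were pretreated with bicuculline (0.1 mg/kg, i.p.) or ondansetron (1 mg/kg, i.p.) before the test agent. n = 6. One-way ANOVA with Bonferroni comparisons, P<0.05.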
# Mus musculus [3] = species on record: Mus musculus; experiment: Anticonvulsant activity in mouse assessed as time to death post pentylenetetrazole challenge measured for 20 mins; type: functional
# In short: (§3)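 Mice given an acute pentylenetetrazole challenge (70 mg/kg, i.p.). Time to death recorded over a 20 min observation. Some groups were pretreated with bicuculline (0.1 mg/kg, i.p.) or ondansetron (1 mg/kg, i.p.) before the test agent. n = 6 per group. One-way ANOVA with Bonferroni post-test, P<0.05.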
# Mus musculus [4] = experiment: Anxiolytic activity in mouse assessed as increase in time spent in the light area pretreated with 0.1 mg/kg, ip GABA-A blocker bicuculline followed by compound administration measured for 3 mins by dark-light transition test; type: functional, organism-based; in short: as §2
# Mus musculus [5] = experiment: Anticonvulsant activity in mouse model of PTZ-induced seizures assessed as prolongation of death time post pentylenetetrazole challenge pretreated with 0.1 mg/kg, ip GABA-A blocker bicuculline followed by compound administration measured for 20 mins; type: functional, organism-based; in short: as §3
# Mus musculus [6] = species on record: Mus musculus; experiment: Anxiolytic activity in mouse assessed as increase in time spent in the open arm measured for 3 mins by elevated plus maze test relative to vehicle treated control; type: functional, organism-based; in short: as §1
# Mus musculus [7] = species on record: Mus musculus; experiment: Anxiolytic activity in mouse assessed as increase in time spent in the light area measured for 3 mins by dark-light transition test; type: functional, organism-based; in short: as §2
# Mus musculus [8] = experiment: Anxiolytic activity in mouse assessed as increase in time spent in the light area pretreated with 1 mg/kg, ip 5-HT3 receptor blocker ondansetron followed by compound administration measured for 3 mins by dark-light transition test; type: functional, organism-based; in short: as §2
# Mus musculus [9] = experiment: Anticonvulsant activity in mouse model of PTZ-induced seizures assessed as prolongation of death time post pentylenetetrazole challenge pretreated with 1 mg/kg, ip 5-HT3 receptor blocker ondansetron followed by compound administration measured for 20 mins; type: functional, organism-based; in short: as §3
# Mus musculus [10] = experiment: Anxiolytic activity in mouse assessed as increase in time spent in the open arm pretreated with 1 mg/kg, ip 5-HT3 receptor blocker ondansetron followed by compound administration measured for 3 mins by elevated plus maze test; type: functional, organism-based; in short: as §1
# Mus musculus [11] = experiment: Anxiolytic activity in mouse assessed as increase in time spent in the open arm pretreated with 0.1 mg/kg, ip GABA-A blocker bicuculline followed by compound administration measured for 3 mins by elevated plus maze test; type: functional, organism-based; in short: as §1
Compound,Activity (Mus musculus [1]),Activity (Mus musculus [2]),Time (Mus musculus [3]) [s],Activity (Mus musculus [4]),Activity (Mus musculus [5]),Activity (Mus musculus [6]),Activity (Mus musculus [7]),Activity (Mus musculus [8]),Activity (Mus musculus [9]),Activity (Mus musculus [10]),Activity (Mus musculus [11])
CN1C(=O)CN=C(c2ccccc2)c2cc(Cl)ccc21 [DIAZEPAM],Active,Active,536,,,,,,,,
CCCCCCCCCCCCCC/C=C/C=C/[C@@H](O)[C@H](CO)NC(=O)CCCCCCCCCCCC,,,911,inactive,inactive,Active,Active,Active,Active,Active,inactive
